Compounds with a hit are over-represented: about 3.5% of the library has one in this group of screens.
RGS4 pot: RGS4 potentiation or activation | HEK293 M3R/inducible RGS4, carbachol calcium flux Fluo4; active compounds read low | 0.92% of 310,000 active | B-score at 10 µM;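 active means B-score of the integrated calcium signal more than 4 SD below the library mean, with starting fluorescence not abnormally high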;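 further: negative B-score means reduced calcium response which marks RGS4 activation or potentiation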
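Also added: carbachol at ECmax as muscarinic agonist stimulus; Assay system: HEK293 cells with stable M3R and inducible RGS4; Timing: overnight RGS4 induction, 30 min dye load 37 °C, 20 min compound RT; Measured by: Fluo4-AM (2 µM) calcium-flux fluorescence, kinetic read.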
MrgX1 antagonist: antagonists of human MrgX1 receptor | MRGX1-HEK293 calcium flux, Fluo-4, BAM8-22 antagonism; active compounds read low | Q96LB2 | B-score at 10 µM | AID 588676 | 1.3% of 310,000 active;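 active means calcium-response B-score plate-corrected more than 3 library SD below zero, starting fluorescence within 5 deviations, no agonist response on first addition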;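 further: peak minus trough fluorescence over baseline after final BAM8-22 challenge near maximal dose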
Target sequence (Q96LB2 whole entry, looked up): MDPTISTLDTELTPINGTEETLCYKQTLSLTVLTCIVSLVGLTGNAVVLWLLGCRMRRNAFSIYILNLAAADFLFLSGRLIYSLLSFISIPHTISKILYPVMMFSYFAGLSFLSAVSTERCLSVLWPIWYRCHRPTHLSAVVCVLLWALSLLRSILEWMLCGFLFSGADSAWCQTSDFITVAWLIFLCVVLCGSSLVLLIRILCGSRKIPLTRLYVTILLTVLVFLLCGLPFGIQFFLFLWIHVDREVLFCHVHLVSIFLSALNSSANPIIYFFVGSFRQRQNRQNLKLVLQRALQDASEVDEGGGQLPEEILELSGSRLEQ
RGS4 inh: inhibitors of human RGS4; P49798; HEK293 M3R/RGS4 inducible, Fluo-4 calcium flux; active compounds read high; triggered by carbachol at its EC20; B-score at 10 µM; 0.45% of 310,000 active;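 active means B-score, a plate-corrected calcium signal, over three deviations above library mean, with baseline fluorescence within five deviations of library mean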;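 further: RGS4 expression induced by doxycycline in cells with stable M3 receptor; B-score is computed from the integrated fluorescence ratio over baseline after carbachol; higher B-score means a larger calcium signal and so more RGS4 inhibition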
Target sequence (P49798 whole entry, looked up): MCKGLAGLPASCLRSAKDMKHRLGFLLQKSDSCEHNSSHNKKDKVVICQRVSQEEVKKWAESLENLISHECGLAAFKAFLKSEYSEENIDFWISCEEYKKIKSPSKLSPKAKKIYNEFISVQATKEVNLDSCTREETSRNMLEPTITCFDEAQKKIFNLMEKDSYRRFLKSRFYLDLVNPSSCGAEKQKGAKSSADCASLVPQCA
MrgX1 allo act: allosterically activates human MrgX1 receptor signaling. MrgX1-HEK293, Fluo-4 calcium flux, FDSS; active compounds read high. B-score at 10 µM. 0.63% of 310,000 active. AID 588675;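 active means plate-corrected calcium response at least 3 library SD above typical, normal starting fluorescence, not activating the receptor alone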;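 further: compound read alongside a low EC10 to EC30 dose of BAM8-22 agonist; peak minus trough fluorescence over baseline measured at the second addition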
MrgX1 ag: activates human MrgX1 receptor signaling; 0.44% of 310,000 active; B-score at 10 µM; AID 588627; MrgX1-HEK293 cells, Fluo-4 calcium fluorescence, agonist mode; active compounds read high; Q96LB2;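 active means calcium response B-score plate-corrected fluorescence ratio at least 3 library SD, with starting fluorescence B-score inside 5 SD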
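Assay system: stable human MrgX1 HEK293 cell line. Quantity: 15,000 cells per well. Schedule: cells plated overnight, dye loaded 0.5 h 37 °C, 0.5 h room temperature. Detection: Fluo-4 NW calcium-flux fluorescence, kinetic read. Read-out basis: peak-minus-minimum fluorescence over baseline, converted to B scores. Control set: positive and negative control wells on each plate.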
MrgX1 antag conf: confirmation of human MrgX1 receptor antagonists. shares compounds with MrgX1 antagonist. MrgX1-HEK293, BAM8-22 calcium flux, Fluo-4; active compounds read low. remaining BAM8-22 calcium response % of control (active compounds read low), % at 10 µM. 19% of 2,300 active. AID 602420;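 active means remaining agonist calcium response no higher than 100% minus 3 SD of agonist-only control wells, with starting fluorescence near control levels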;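 further: agonist BAM8-22 given at a near maximal EC90 to ECmax level; peak minus minimum fluorescence divided by baseline after agonist addition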
HEK293 Ca flux: counter-screen for MrgX1 antagonists: effect in parental HEK293 cells | fluorescence ratio F(max-min)/F0 at 10 µM | shares compounds with MrgX1 antagonist | 2% of 4,000 active | Fluo-4 calcium fluorescence, FDSS | AID 624111;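 active means duplicate-averaged calcium fluorescence ratio at least three times the standard deviation of buffer wells, a nonspecific response in parental cells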
HEK293 Ca counter: counter-screen for MrgX1 allosteric activators: effect in parental HEK293 cells | 0.4% of 4,000 active | fluorescence ratio F(max-min)/F0 at 10 µM | parental HEK293 calcium flux, Fluo-4 fluorescence ratio; active compounds read high | shares compounds with MrgX1 antagonist;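 active means calcium fluorescence ratio, averaged over duplicates, at least 3 SD of the buffer-well ratio, meaning a nonspecific response in receptor-free cells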;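 further: untransfected parental HEK293 lacking MrgX1 used as counterscreen for MrgX1 allosteric activators; fluorescence change taken during the second addition on a kinetic imager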
HEK293 Ca cntr2: activity in parental HEK293 cells lacking MrgX1 receptor | AID 624115 | Fluo-4 calcium fluorescence (FDSS); active compounds read high | fluorescence ratio F(max-min)/F0 at 10 µM | 8.7% of 4,000 active | shares compounds with MrgX1 antagonist;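 active means calcium fluorescence ratio at least three times the spread of buffer wells, meaning a non-specific response in parental cells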
* = called active by the depositor; i = inactive; . = no result shown.

SMILES | RGS4 pot | MrgX1 antagonist | RGS4 inh | MrgX1 allo act | MrgX1 ag | MrgX1 antag conf | HEK293 Ca flux | HEK293 Ca counter | HEK293 Ca cntr2
O=[N+]([O-])c1cc(-c2ccc([As](=O)(O)O)cc2)ccc1[As](=O)(O)O | i | i | i | i | i | . | . | . | .
C=CCOC(=O)C1=C(C)OC(N)=C(C#N)[C@@]12C(=O)N(CC(N)=O)c1ccccc12 | i | -5.7* | i | i | i | i | i | i | i
COc1ccc(N2CCN(C(CNC(=O)Oc3ccccc3)c3cccnc3)CC2)cc1 (stereo not drawn) | i | -6.9* | i | i | i | i | i | i | i
CCOC(=O)C1SC2(C(F)(F)F)CC1(O)c1c(C)cc(C)nc1O2 (stereo not drawn) | i | -7.8* | i | i | i | i | i | i | i
CCCC(=O)c1ccc(CP(=O)(OCC)OCC)o1 | i | i | i | i | i | . | . | . | .
COC(=O)C1=C(c2ccccc2)C[C@@H]2CC[C@H]1N2C(=O)NCC1CC1 | i | -4.8* | i | i | i | i | i | i | i
Cn1c(=O)cc(OCCCC(=O)N2CCC3(CC2)OCCO3)c2ccccc21 | i | -9.8* | i | i | i | i | i | i | i
COc1cc(/C=C/c2nc3ccccc3c(=O)n2-c2ccccc2O)ccc1O | i | -9.3* | i | i | i | i | i | i | 47*
COC(=O)c1c2[n+](cc3cc(OC)c(OC)cc13)CCc1cc(OC)c(OC)cc1-2 | i | i | i | i | i | . | . | . | .
CCCC(CCC)C(=O)OC[N+](C)(C)CCOC(=O)C(O)(c1ccccc1)C1CCCC1 (stereo not drawn) | i | i | i | i | i | . | . | . | .
CCC[N+]12CCC(CC1)C(C(O)(c1ccccc1)c1ccccc1)C2 (stereo not drawn) | i | i | i | i | i | . | . | . | .
COc1ccc(NC(=O)c2cn(CCC#N)nc2-c2cccc(Br)c2)cc1 | i | i | i | i | i | . | . | . | .
Cc1ccc(OCC(=O)N2CCN(C3CCC(c4ccccc4)CC3)CC2)cc1 (stereo not drawn) | i | i | i | i | i | . | . | . | .
CN1CCc2nc3sc(C(=O)NC4CC4)c(N)c3cc2C1 | i | -6.6* | i | i | i | i | i | i | i
Cc1cc(N2C(=O)CC(N3CCC(n4c(=O)[nH]c5ccccc54)CC3)C2=O)no1 (stereo not drawn) | i | -5.4* | i | i | i | i | i | i | i
CCC1(c2ccc(N)cc2)CCC(=O)NC1=O (stereo not drawn) | i | i | i | i | i | . | . | . | .
O=C1CN=C(c2ccccc2)c2ccccc2N1 | i | -7.3* | i | i | i | i | i | i | i
Cc1cc(OCC(=O)NCc2ccncc2)c2c3c(c(=O)oc2c1)CCCC3 | i | i | i | i | i | . | . | . | .
CCOP(=O)(/C=C(\Cl)c1ccccc1)C(O)c1ccc(F)cc1 (stereo not drawn) | i | i | i | i | i | . | . | . | .
O=P(Nc1ccccc1)(Oc1ccccc1)Oc1ccccc1 | i | i | i | i | i | . | . | . | .
C=CCN1C(=O)NC(=O)C(Cc2ccc(OC)c(OC)c2)C1=O (stereo not drawn) | i | -4.8* | i | i | i | i | i | i | i
CC(C)Nc1ccc(Nc2ccccc2)cc1 | . | -5.1* | . | i | i | i | i | i | i
CCOC(=O)CSc1ccc(C(=O)N2CCC3(CC2)OCCO3)cc1[N+](=O)[O-] | i | i | i | i | i | . | . | . | .
C=CCn1c(O)c(C(C)=NCc2ccc3c(c2)OCO3)c(=O)[nH]c1=O | i | -4.7* | i | i | i | i | i | i | i
CCc1n[nH]c(CCN)n1 | i | i | i | i | i | . | . | . | .

Source: PubChem
